Results published in ChEMBL document CHEMBL1154497, “Evaluating the potential of vacuolar ATPase inhibitors as anticancer agents and multigram synthesis of the potent salicylihalamide analog saliphenylhalamide” (Bioorg Med Chem Lett, 2008).

Tests used:
[1] = Growth inhibition of human HME50T cells at 100 nM; type: functional
[2] = Growth inhibition of human HME50 cells at 100 nM; type: cell-based
HepG2 = test: Cytotoxicity against human HepG2 cells expressing vacuolar ATPase; type: functional, cell-based
Outline: (§1)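 Cancer cell lines treated across a range of compound concentrations; the concentration inhibiting growth by 50% was calculated. IC50 given as average ± standard deviation of three experiments.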

SK-HEP1 = test: Cytotoxicity against human SKHEP1 cells expressing vacuolar ATPase; type: functional, cell-based; outline: as §1
HCT-116 = test: Cytotoxicity against human HCT116 cells expressing vacuolar ATPase; type: functional, cell-based; outline: as §1
HCT-15 = test: Cytotoxicity against human HCT15 cells expressing vacuolar ATPase; type: functional, cell-based; outline: as §1
HT-29 = test: Cytotoxicity against human HT-29 cells expressing vacuolar ATPase; type: functional, cell-based; outline: as §1
SW480 = test: Cytotoxicity against human SW480 cells expressing vacuolar ATPase; type: functional, cell-based; outline: as §1
SK-MEL-5 = test: Cytotoxicity against human SK-MEL-5 cells expressing vacuolar ATPase; type: functional, cell-based; outline: as §1
SK-MEL-28 = test: Cytotoxicity against human SK-MEL-28 cells expressing vacuolar ATPase; type: functional, cell-based; outline: as §1
A2058 = test: Cytotoxicity against human A2058 cells expressing vacuolar ATPase; type: functional, cell-based; outline: as §1
HOS = test: Cytotoxicity against human HOS cells expressing vacuolar ATPase; type: functional, cell-based; outline: as §1
MG-63 = test: Cytotoxicity against human MG63 cells expressing vacuolar ATPase; type: functional, cell-based; outline: as §1
ASPC1 = test: Cytotoxicity against human AsPC1 cells expressing vacuolar ATPase; type: functional, cell-based; outline: as §1
PANC-1 = test: Cytotoxicity against human PANC1 cells expressing vacuolar ATPase; type: functional, cell-based; outline: as §1
MCF7 = test: Cytotoxicity against human MCF7 cells expressing vacuolar ATPase; type: functional, cell-based; outline: as §1
[3] = Cytotoxicity against human MCF7/DX cells expressing vacuolar ATPase; type: functional, cell-based
Outline: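 Doxorubicin-resistant MCF-7 subline, resistant to chemotherapeutics that are P-glycoprotein substrates. Cells treated across a range of compound concentrations; the concentration inhibiting growth by 50% was calculated. IC50 given as average ± standard deviation of three experiments.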

MDA-MB-231 = test: Cytotoxicity against human MDA-MB-231 cells expressing vacuolar ATPase; type: functional, cell-based; outline: as §1
NCI-H460 = test: Cytotoxicity against human NCI-H460 cells expressing vacuolar ATPase; type: functional, cell-based; outline: as §1
NCI-H1299 = test: Cytotoxicity against human NCI-H1299 cells expressing vacuolar ATPase; type: functional, cell-based; outline: as §1
A549 = test: Cytotoxicity against human A549 cells expressing vacuolar ATPase; type: functional, cell-based; outline: as §1
SK-MES-1 = test: Cytotoxicity against human SKMES1 cells expressing vacuolar ATPase; type: functional, cell-based; outline: as §1

CC/C=C\C=C/C(=O)N/C=C/C[C@H]1C[C@@H](O)[C@@H](C)C/C=C/Cc2cccc(O)c2C(=O)O1 [SALICYLIHALAMIDE A]
inhibition at 0.1 µM [1]: 75% | inhibition at 0.1 µM [2]: 60%

C[C@H]1C/C=C/Cc2cccc(O)c2C(=O)O[C@@H](C/C=C/NC(=O)C#Cc2ccccc2)C[C@H]1O [SALIPHENYLHALAMIDE]
IC50 (HepG2): 79.2 nM | IC50 (SK-HEP1): 40.7 nM | IC50 (HCT-116): 69.3 nM | IC50 (HCT-15): 100 nM | IC50 (HT-29): 89.9 nM | IC50 (SW480): 425 nM | IC50 (SK-MEL-5): 106 nM | IC50 (SK-MEL-28): 98.5 nM | IC50 (A2058): 154 nM | IC50 (HOS): 48.8 nM | IC50 (MG-63): 449 nM | IC50 (ASPC1): 75.9 nM | IC50 (PANC-1): 124 nM | IC50 (MCF7): 156 nM | IC50 [3]: 160 nM | IC50 (MDA-MB-231): 180 nM | IC50 (NCI-H460): 52.9 nM | IC50 (NCI-H1299): 77.2 nM | IC50 (A549): 146 nM | IC50 (SK-MES-1): 76.4 nM | inhibition at 0.1 µM [1]: 95%
